Reference: ChEMBL document CHEMBL4513216, “Probing the Open Global Health Chemical Diversity Library for Multistage-Active Starting Points for Next-Generation Antimalarials” (ACS Infect Dis, 2020)

Test: Toxicity liver stage against HepG2, at 10uM
Type: cell-based
Parameters: test concentration 10 uM, cell line HepG2-A16-CD81EGFP
Conditions: human, HepG2-A16-CD81EGFP cells; read-out: INHIBITION
Method in brief: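 Uninfected HepG2-A16-CD81EGFP cells, 3 × 10^3 per well, 1536-well, plated on prespotted compound at 10 μM final, parasite-free screening media added to match infected plates; puromycin 10 μM positive, DMSO 0.5% negative; run in parallel with 48 h PbLuc assay at 37 °C, 5% CO2; viability by CellTiter-Glo luminescence, normalized to controls.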

| Compound | cytotoxicity at 10 µM |
| --- | --- |
| COc1cc2c(cc1OC)S(=O)(=O)N(Cc1cccc(C)c1)C2=O | 5.98% |
| Cn1cncc1-c1nnc([C@H]2CCN(Cc3ccc(F)c(F)c3)C2)o1 | 3.04% |
| Nc1nc2nc(C3CCCN(C(=O)c4cnccn4)C3)ccc2s1 (stereo not given) | -16% |
| CC(C)CN1CCN(C)C2(CCN(c3nccs3)CC2)C1=O | -5.4% |
| Cc1nc([C@H]2C[C@@H]3CCN(C(=O)c4ccnnc4)C[C@H]3O2)sc1C | 1.01% |
| CCn1cc(-c2n[nH]c(=O)n2-c2ccc3c(c2)OCO3)c(C)n1 | 2.25% |
| Cc1ccc(NC2CCN(C(=O)CN(C)C3CC3)CC2)nn1 | 4.64% |
| O=C(O)c1ccc(F)c(S(=O)(=O)N2CCOc3ccccc32)c1 | -4.28% |
| O=C1COC2(CCN(Cc3ccccn3)CC2)CN1CC1CC1 | 13.9% |
| Cc1ncsc1CCN(C)C(=O)CN1CC2(CCNCC2)OC1=O | -7.33% |
| CNc1nc(CNC(=O)Nc2ccc([S+](C)[O-])c(F)c2)cs1 (stereo not given) | -12.2% |
| Cc1nc(Nc2ncccn2)cc(C2CCN(CC(C)C)C2)n1 (stereo not given) | -16.1% |
| Cc1cc(C)n(-c2ccc(N3CCC4(CC3)OCCO4)nc2)n1 | -4.84% |
| Cc1nc[nH]c1CN1CCN(C(=O)C2(C)CC2)[C@H]2CS(=O)(=O)C[C@H]21 | -4.76% |
| CCN1CCN(c2ccc(CNC(=O)c3cc(C)on3)cn2)CC1 | -11% |
| NC(=O)N1CCC(NCc2cc(Br)ccc2Cl)CC1 | -6.43% |
| Cc1ncc(CO)c(CN2CCCC2c2nc3c(C)cccc3[nH]2)c1O (stereo not given) | 0.414% |
| Cc1[nH]c(=O)[nH]c(=O)c1CC(=O)N1CCCN(CC2CC2)C(C(C)C)C1 (stereo not given) | -160% |
| Cc1cc(CNC(=O)CCN2CCN(c3ccccn3)CC2)c(C)o1 | 1.71% |
| Cc1cc(CCC(=O)N2CCCC2)nc(C2CCCN2)n1 (stereo not given) | 5.91% |
| Cc1ncc(CNC(=O)Cc2cccs2)c(C2CCCN2C)n1 (stereo not given) | -0.279% |
| CCN(Cc1cccc2c1OCO2)C(=O)NCc1ccccn1 | 1.48% |
| Cc1ncsc1CCC(=O)N(C)Cc1nc2ccccc2n1C | -143% |

| Compound | cytotoxicity at 10 µM |
| --- | --- |
| COCCN(Cc1cccc(O)c1)CC1CC1 | 12.7% |
| CCCOC(=O)c1ccc(-c2ccc(/C=C3\C(=O)NC(=N)N3C)o2)cc1 | 2.91% |
| CN(C)CC(=O)N1CC(c2nn(C)c3nccnc23)C1 | -6.26% |
| CN(C)c1cc(C(F)(F)F)cc(-c2ccc(C(=O)O)cc2)n1 | 9.15% |
| CCc1c(C)[nH]c2cc(C3CCN(Cc4ccncc4C)C3)nn2c1=O (stereo not given) | -14.1% |
| CCCn1ccnc1CN1CC[C@@H](NC(=O)c2cccnc2)[C@H](O)C1 | -7.31% |
| CCN(Cc1ccncc1)C(=O)C1COc2c(cccc2OC)C1 (stereo not given) | 3.4% |
| CN1CCN(Cc2c[nH]cn2)CC12CCC(=O)N(CC1CC1)CC2 (stereo not given) | 2.98% |
| CS(=O)(=O)N1CCc2c(nnn2CC2CC2)C1COCC1CC1 (stereo not given) | -3.15% |
| CNc1cccc(C2CCCN(C(=O)c3cncs3)C2)n1 (stereo not given) | -18.3% |
| CN(C)CCOCC1CN(Cc2ccoc2)Cc2nnn(C)c21 (stereo not given) | -1.53% |
| CCc1ccc2nc(NCCCN(CCO)CCO)cc(C)c2c1 | -13.3% |
| Cc1nc(C(=O)N2CCCC2c2c(C)nn(C)c2C)cs1 (stereo not given) | -15.8% |
| c1ccc2c(c1)OCCC2NCc1ccc(N2CCOCC2)cc1 (stereo not given) | -13.7% |
| NC(=O)c1ccc(N2CCCCC2)c(NC(=O)c2cc(Br)ccc2F)c1 | -12.9% |
| c1cnc(N2CCC3(CCN(CC4CCOC4)C3)CC2)nc1 (stereo not given) | -0.877% |
| COc1ccc(/C=C/CN2CCN(c3nccnc3C)CC2)cc1 | -8.47% |
| COc1ccccc1S(=O)(=O)CCOC(C)C | 6.24% |
| CC(C)c1nnc2n1CCN(C(=O)c1cc(Cl)c[nH]1)C2 | -11.4% |
| CSCC(=O)NC1CC(=O)N(CCc2ccccc2)C1 (stereo not given) | -2.1% |
| CCO[C@H]1CO[C@@]2(CCN(Cc3ccc4c(c3)OCO4)C2)C1 | 0.493% |
| CCn1ccc(NC(=O)CCc2c(C)nn(C)c2C)n1 | 4.01% |
